From PubChem
Only some compounds are listed: those with a hit (about 9.6% of all), similar ones and a draw of the others.
HCT116 bCat-KO – beta-catenin-lacking colon tumor cell growth suppression | HCT116 beta-catenin knockout viability, CellTiter-Glo, 60 h; hits give low values | actives 1.5% (n = 140,000) | viability, % at 10 µM | AID 818;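 active = viability at or under a set limit, the compound median less 4 SD, cut at about 6% in these data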;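 note: 0% = Hyamine 1622 control at 20 µM and 100% = untreated cell control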
TNAP inh no acc – blocks human TNAP activity with no phosphate acceptor present. purified TNAP, CDP-star luminescence, 30 min. AID 1012. inhibition, % at 20 µM. P05186. actives 0.26% (n = 200,000);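 active = tissue-nonspecific alkaline phosphatase inhibition above about 50% at 20 µM in the single-dose screen, limit read from the data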;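 note: 0% = DMSO negative control and 100% = EDTA positive control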
Target sequence (P05186 whole entry, looked up): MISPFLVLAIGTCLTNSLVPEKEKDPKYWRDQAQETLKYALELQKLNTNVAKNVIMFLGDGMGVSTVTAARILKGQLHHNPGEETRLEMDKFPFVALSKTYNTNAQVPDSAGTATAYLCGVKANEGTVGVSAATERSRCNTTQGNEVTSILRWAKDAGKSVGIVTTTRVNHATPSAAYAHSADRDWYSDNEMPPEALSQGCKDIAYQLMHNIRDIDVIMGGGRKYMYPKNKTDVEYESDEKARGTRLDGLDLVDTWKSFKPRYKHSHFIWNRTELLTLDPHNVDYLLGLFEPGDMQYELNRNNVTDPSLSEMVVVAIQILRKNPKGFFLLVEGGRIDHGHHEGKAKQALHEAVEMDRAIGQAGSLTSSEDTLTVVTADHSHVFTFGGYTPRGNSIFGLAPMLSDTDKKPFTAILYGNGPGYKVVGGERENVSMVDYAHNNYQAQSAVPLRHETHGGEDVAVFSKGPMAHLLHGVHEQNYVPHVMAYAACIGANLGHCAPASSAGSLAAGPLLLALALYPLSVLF
TNAP inh hi DEA – blocks human TNAP under high phosphate acceptor concentration; purified TNAP, CDP-star luminescence, 1 M DEA; inhibition, % at 20 µM; actives 0.03% (n = 200,000); AID 1135;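 active = over 50% inhibition of tissue-nonspecific alkaline phosphatase at 20 µM in the single-dose screen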;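 note: plate controls were DMSO wells for no effect and EDTA-quenched wells as full inhibition for full effect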
PTEN del growth – PTEN-deleted cell growth suppression; HCT116 PTEN-null viability, CellTiter-Glo, 60 h; hits give low values; viability, % at 10 µM; actives 1.2% (n = 140,000);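 active = viability at or below a set limit, 4 SD under the median of all tested compounds, cut at about 3.7% in these data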;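 note: PTEN knockout HCT116 line with beta catenin targeted HCT116 as companion control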
Lmaj promast – reduces viability of Leishmania major promastigotes; inhibition, % at 10 µM; AID 1063; actives 9% (n = 200,000); resazurin fluorescence viability; in the data active = inhibition above about 50%;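 note: promastigotes grown with compound for 44 hours at 28 °C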
TNAP act hi DEA – TNAP (human) activation, high acceptor; purified TNAP, CDP-star luminescence, 1 M DEA, 30 min; hits give high values; 0 = EDTA background, 1 = DMSO-only activity; P05186; activation factor at 20 µM; 200,000 tested, under 10 active; AID 1136;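 active = activation factor at least 2 at 20 µM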
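Assay system: human TNAP; Input: enzyme diluted 1/800 final; Reagent: CDP-star luminogenic substrate at 100 µM final; Timing: 30 min, room temperature; Signal: luminescence; Evaluation: TNAP activation factor scaled between EDTA and DMSO control wells.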
* hit, by the source's call; . = not tested or not shown.

SMILES | HCT116 bCat-KO | TNAP inh no acc | TNAP inh hi DEA | PTEN del growth | Lmaj promast | TNAP act hi DEA
O=C(CSc1nc2ccccc2c(=O)n1-c1ccc(F)cc1F)Nc1ccc2c(c1)CCC2 | 76 | -16 | -10 | 69 | 99* | 1.1
CC(NC(=O)c1ccc(C(F)(F)F)cc1)C(c1ccccc1)N1CCOCC1 (centres undefined) | . | -11 | -7 | . | 4 | 1.1
Fc1ccc(COc2cccc(CNCc3ccncc3)c2)cc1 | . | -8 | -2 | . | 96* | 1
CCn1c(SCC(=O)Nc2ccccc2OC)nnc1-c1cnccn1 | 83 | -10 | -3 | 72 | 5 | 1
CC(=O)Nc1sc(N/N=C\c2ccco2)nc1-c1cccs1 | 98 | 2 | 5 | 97 | -2 | 1
CN(Cc1ccccc1)C(=O)Cn1c(=O)oc2cc(S(=O)(=O)NCc3ccccc3)ccc21 | 83 | -17 | -7 | 90 | -6 | 1.1
Fc1ccc(CN2CCN3CCCC3C2C2CCCCC2)cc1F (centres undefined) | 62 | -6 | 0 | 69 | 99* | 1
N#Cc1c(Cl)nc(SCc2ccccc2)nc1-c1ccccc1 | 91 | -12 | -10 | 99 | -8 | 1.1
COC(=O)CSc1ccccc1C(=O)OC | 124 | -9 | -4 | 103 | -6 | 1
O=C(Nc1ccc(N2CCCC2)cc1)c1ccccc1F | 90 | -8 | -1 | 93 | 100* | 1
Cc1cccc(NC(=S)NC2CC3CCCC(C2)N3Cc2ccco2)c1 (centres undefined) | . | -18 | -9 | . | 63* | 1.1
c1ccc(Nc2nc(NCC3CCCO3)c3ccccc3n2)cc1 (centres undefined) | . | -12 | -7 | . | 99* | 1.1
Cc1ccc(S(=O)(=O)CCC(=O)NCCN2C(=O)S/C(=C\c3ccccc3)C2=O)cc1 | 75 | -4 | 3 | 71 | 8 | 1
Cc1ccc(S(=O)(=O)Oc2ccc(/C=C(/NC(=O)c3ccccc3)C(=O)NC(C)C(=O)O)cc2)cc1 (centres undefined) | . | -5 | -6 | . | -2 | 1.1
COc1ccc(NC(=O)c2ccco2)cc1NC(=O)c1cccs1 | 99 | -9 | -4 | 111 | 16 | 1
C(=N\Nc1ncnc2sc3c(c12)CCC3)/c1cccs1 | 2.1* | -10 | -6 | 2.5* | 21 | 1.1
COC(=O)CSc1ccc(C#N)c(SCC(=O)OC)c1 | 97 | -7 | -4 | 97 | -1 | 1
O=C(c1nnc(Cc2ccc(Cl)cc2)o1)N1CCc2ccccc2C1 | 1.1* | -3 | -2 | 0.6* | -5 | 1
COc1ccc2nc(NC(=O)Nc3cccc4ccccc34)sc2c1 | . | -3 | -1 | . | -1 | 1
O=C(NC(CSCc1ccccc1)C(=O)N/N=C/c1ccc(O)cc1O)c1ccc([N+](=O)[O-])cc1 (centres undefined) | 2.9* | 33 | 2 | 3.0* | 100* | 1
COc1ccc(N2CCN(C(C)C(=O)N3CCCC3)CC2)cc1 (centres undefined) | . | -11 | -7 | . | -4 | 1.1
CCN1CCN(CCCNC(=O)c2ccc(/C=C3/Sc4ccccc4N(Cc4ccccc4F)C3=O)cc2)CC1 | . | 1 | -3 | . | 98* | 1
COC(=O)c1cccc(NC(=O)Nc2ccc(Cl)c(Cl)c2)c1 | 6 | -15 | -4 | 6 | 87* | 1
COc1ccc(N(CC(=O)NCCC2=CCCCC2)S(C)(=O)=O)cc1OC | 86 | -10 | -3 | 90 | 1 | 1
CCOC(=O)c1cnc(-n2nc(C)cc2C)nc1N1CC(C)OC(C)C1 (centres undefined) | . | . | . | . | 67* | .
SMILES | HCT116 bCat-KO | TNAP inh no acc | TNAP inh hi DEA | PTEN del growth | Lmaj promast | TNAP act hi DEA
Cc1cc(C)c(S(=O)(=O)/N=C2/C=C(SCC(=O)O)C(=O)c3ccccc32)cc1C | . | 3 | 6 | . | 100* | 0.9
O=C(/C=C/c1ccccc1)NC(NC(=S)Nc1ccc(C(=O)O)cc1)C(Cl)(Cl)Cl (centres undefined) | 94 | -6 | 3 | 97 | 0 | 1
N#C[C@H]1[C@H](c2ccccc2)[C@](C#N)(C(=O)c2ccccc2)[C@@H]2C=Cc3ccccc3N21 | 5.3* | -3 | 1 | 3.3* | 48 | 1
CCOC(=O)c1cnc2ccccc2c1NCCc1ccc(OC)c(OC)c1 | 49 | -6 | 0 | 50 | 23 | 1
CSc1ccc(C2C(C#N)=C(N)N(c3ccccc3)C3=C2C(=O)CCC3)cc1 (centres undefined) | 81 | -11 | -4 | 93 | 74* | 1
Cc1nn(-c2ccccc2)c(C)c1/C=N/NC(=O)c1ccccc1NS(=O)(=O)c1cccs1 | 94 | -3 | -2 | 90 | -4 | 1
